Holding throughout (assay type): functional
In experiment [1] the test system is Escherichia coli. As to the kind of experiment: Antibacterial activity against Escherichia coli K12 containing deletion deltaphoB mutant assessed as cell count in log phase at 100 ug/ml after 5 hrs. Summed up:
(§1)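 Deletion mutants were made by the Datsenko–Wanner method. Log-phase or stationary-phase cultures were exposed to ampicillin at 100 μg/ml. CFU/ml was determined at the start and after 5, 24 and 72 h of exposure.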

For experiment [2], the system named is Escherichia coli. The experiment in a line: Antibacterial activity against Escherichia coli K12 PhoU wild type W3110 assessed as cell count in log phase at 100 ug/ml after 5 hrs. Summed up:
(§2)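 Log-phase or stationary-phase cultures exposed to ampicillin 100 μg/ml in MOPS minimal medium (pH 5.0) at 37°C without shaking, for 5 h up to 10 days. Aliquots were taken at each time point, washed in saline and plated on LB plates for viable CFU/ml.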

The subject of experiment [3] is Escherichia coli. The experiment in a line: Antibacterial activity against Escherichia coli K12 PhoU wild type W3110 assessed as cell count in stationary phase at 100 ug/ml after 5 days. Summed up:
as §2

The subject of experiment [4] is Escherichia coli. The experiment in a line: Antibacterial activity against Escherichia coli K12 mutant JHU313 containing plasmid vector at 25 ug/ml after 48 hrs by disc diffusion method. Summed up: (§3)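 Kirby-Bauer paper-disc assay: log-phase E. coli (10⁸ bacteria) grown in LB broth, spread on LB agar for confluent growth; 7 mm nitrocellulose discs soaked with antibiotic solution at the listed concentration (μg/ml) placed on surface; incubated 37°C for 48 h; diameter of growth-inhibition zone measured in mm. Strain is the phoU transposon mutant transformed by electroporation with empty vector control.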
In general terms: In agar diffusion tests the substance spreads into inoculated agar from a disc or well.

In experiment [5] the test system is Escherichia coli. As to the kind of experiment: Antibacterial activity against Escherichia coli K12 containing deletion deltaphoBR mutant assessed as cell count in log phase at 100 ug/ml after 24 hrs. Summed up:
as §1

Experiment [6] deals with Escherichia coli. The experiment in a line: Antibacterial activity against Escherichia coli K12 containing PhoU mutant assessed as cell count in log phase at 100 ug/ml after 5 hrs. Summed up:
(§4)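 Log-phase or stationary-phase cultures were exposed to ampicillin (100 μg/ml) or norfloxacin (3 μg/ml) in MOPS minimal medium, pH 5.0, at 37°C without shaking, for 5 h to 10 days. Aliquots were saline-washed and plated on LB for CFU/ml.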

Experiment [7] has as its system Escherichia coli. As to the kind of experiment: Antibacterial activity against Escherichia coli K12 containing deletion deltaphoB mutant assessed as cell count in stationary phase at 100 ug/ml after 5 hrs. Summed up:
as §1

In experiment [8] the test system is Escherichia coli. The experiment in a line: Antibacterial activity against Escherichia coli K12 containing PhoU mutant assessed as cell count in stationary phase at 100 ug/ml after 5 hrs. Summed up:
as §4

Experiment [9] deals with Escherichia coli. The experiment in a line: Antibacterial activity against Escherichia coli K12 containing deletion deltaphoR mutant assessed as cell count in log phase at 100 ug/ml after 24 hrs. Summed up:
(§5)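 Wild-type W3110-derived deletion mutants were made by the Datsenko–Wanner method. Log-phase or stationary-phase cultures were exposed to ampicillin 100 μg/ml in MOPS minimal medium at pH 5.0, at 37°C without shaking. Aliquots were taken at set times, washed in saline and plated on LB for viable CFU/ml.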

Experiment [10] relates to Escherichia coli. The experiment in a line: Antibacterial activity against Escherichia coli K12 mutant JHU313 containing plasmid vector at 1.5 ug/ml after 48 hrs by disc diffusion method. Summed up: (§6)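 Kirby-Bauer disc assay: log-phase LB culture was spread on LB agar for confluent growth. 7-mm nitrocellulose discs were soaked in antibiotic at the listed concentration and placed on the agar. After 48 h at 37°C, the diameter of the inhibition zone was measured in mm.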

The subject of experiment [11] is Escherichia coli. The experiment in a line: Antibacterial activity against Escherichia coli K12 containing deletion deltaphoR mutant assessed as cell count in stationary phase at 100 ug/ml after 5 hrs. Summed up: as §5
For experiment [12], the system named is Escherichia coli. As to the kind of experiment: Antibacterial activity against Escherichia coli K12 containing deletion deltaphoU mutant assessed as cell count in stationary phase at 100 ug/ml after 1 day. Summed up: as §5
Experiment [13] concerns Escherichia coli. The experiment in a line: Antibacterial activity against Escherichia coli K12 PhoU wild type W3110 at 1.5 ug/ml after 48 hrs by disc diffusion method. Summed up:
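Kirby-Bauer disc assay. Log-phase LB broth culture (10⁸ bacteria) was spread on LB agar for confluent growth. 7 mm nitrocellulose discs soaked in antibiotic solution at the listed concentration were placed on the agar. Inhibition zone diameter (mm) was measured after 48 h at 37°C.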

In experiment [14] the test system is Escherichia coli. The experiment in a line: Antibacterial activity against Escherichia coli K12 containing deletion deltahipA mutant assessed as cell count in stationary phase at 100 ug/ml after 24 hrs. Summed up:
as §1

In experiment [15] the test system is Escherichia coli. As to the kind of experiment: Antibacterial activity against Escherichia coli K12 mutant JHU313 containing plasmid PhoU at 100 ug/ml after 48 hrs by disc diffusion method. Summed up:
as §6

In experiment [16] the test system is Escherichia coli. As to the kind of experiment: Antibacterial activity against Escherichia coli K12 containing deletion deltaphoU mutant assessed as cell count in log phase at 3 ug/ml after 5 days. Summed up:
(§7)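 Log-phase or stationary-phase cultures of the ΔphoU deletion mutant (Datsenko–Wanner construction) were exposed to norfloxacin 3 μg/ml in MOPS minimal medium, pH 5.0, at 37°C without shaking, for up to 10 days. Sampled aliquots were washed in saline and plated on LB agar for CFU/ml.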

The test system of experiment [17] is Escherichia coli. As to the kind of experiment: Antibacterial activity against Escherichia coli K12 containing deletion deltaphoU mutant assessed as cell count in log phase at 3 ug/ml after 3 days. Summed up:
as §7

The subject of experiment [18] is Escherichia coli. The experiment in a line: Antibacterial activity against Escherichia coli K12 PhoU wild type W3110 assessed as cell count in log phase at 3 ug/ml after 10 days. Summed up:
as §4

Experiment [19] has as its system Escherichia coli. As to the kind of experiment: Antibacterial activity against Escherichia coli K12 containing deletion deltaphoU mutant assessed as cell count in stationary phase at 3 ug/ml after 3 days. Summed up:
as §7

Experiment [20] relates to Escherichia coli. The experiment in a line: Antibacterial activity against Escherichia coli K12 PhoU wild type W3110 assessed as cell count in stationary phase at 3 ug/ml after 5 hrs. Summed up:
as §4

Experiment [21] concerns Escherichia coli. The experiment in a line: Antibacterial activity against Escherichia coli K12 containing deletion deltaphoU mutant assessed as cell count in stationary phase at 3 ug/ml after 1 day. Summed up:
as §7

Experiment [22] concerns Escherichia coli. The experiment in a line: Antibacterial activity against Escherichia coli K12 mutant JHU313 at 4 ug/ml after 48 hrs by disc diffusion method. Summed up: as §6
In experiment [23] the test system is Escherichia coli. As to the kind of experiment: Antibacterial activity against Escherichia coli K12 mutant JHU313 containing plasmid PhoU at 0.5 ug/ml after 48 hrs by disc diffusion method. Summed up: as §6
For experiment [24], the system named is Escherichia coli. The experiment in a line: Antibacterial activity against Escherichia coli K12 containing PhoU mutant assessed as cell count in stationary phase at 3 ug/ml after 10 days. Summed up:
as §4

The subject of experiment [25] is Escherichia coli. As to the kind of experiment: Antibacterial activity against Escherichia coli K12 containing PhoU mutant assessed as cell count in log phase at 3 ug/ml after 10 days. Summed up: as §4
Experiment [26] deals with Escherichia coli. As to the kind of experiment: Antibacterial activity against Escherichia coli K12 mutant JHU313 containing plasmid vector at 2 ug/ml after 48 hrs by disc diffusion method. Summed up:
as §6

The test system of experiment [27] is Escherichia coli. The experiment in a line: Antibacterial activity against Escherichia coli K12 mutant JHU313 containing plasmid vector at 4 ug/ml after 48 hrs by disc diffusion method. Summed up: as §3
The test system of experiment [28] is Escherichia coli. As to the kind of experiment: Antibacterial activity against Escherichia coli K12 containing deletion deltaphoU mutant assessed as cell count in stationary phase at 3 ug/ml after 1 week. Summed up:
as §7

The subject of experiment [29] is Escherichia coli. The experiment in a line: Antibacterial activity against Escherichia coli K12 containing PhoU mutant assessed as cell count in stationary phase at 3 ug/ml after 5 days. Summed up:
as §4

Experiment [30] relates to Escherichia coli. The experiment in a line: Antibacterial activity against Escherichia coli K12 containing deletion deltaphoU mutant assessed as cell count in log phase at 3 ug/ml after 1 day. Summed up: as §7
Experiment [31] relates to Escherichia coli. As to the kind of experiment: Antibacterial activity against Escherichia coli K12 containing deletion deltaphoU mutant assessed as cell count in stationary phase at 3 ug/ml after 5 hrs. Summed up:
as §7

For `CC1(C)S[C@@H]2[C@H](NC(=O)[C@H](N)c3ccccc3)C(=O)N2[C@H]1C(=O)O` [AMPICILLIN], the CFU in the experiment on Escherichia coli [1] was 6 10^3/ml; in the experiment on Escherichia coli [2], 3 10^3/ml; in the experiment with Escherichia coli [3], 3 10^7/ml; in the experiment with Escherichia coli [5], 2 10^3/ml; with Escherichia coli [6], 20 mL⁻¹; with Escherichia coli [7], 4 10^9/ml. The CFU is 2 10^8/ml in the experiment with Escherichia coli [8]; 1 10^2/ml in the experiment with Escherichia coli [9]; 4 10^9/ml with Escherichia coli [11]; 7 10^6/ml with Escherichia coli [12]; 1.8 10^9/ml in the experiment with Escherichia coli [14]. The inhibition zone (IZ) amounted to 40 mm in the experiment on Escherichia coli [4], 27 mm in the experiment with Escherichia coli [10], 21 mm with Escherichia coli [13] and 40 mm with Escherichia coli [15].
As to `CCn1cc(C(=O)O)c(=O)c2cc(F)c(N3CCNCC3)cc21` [NORFLOXACIN], the CFU in the experiment on Escherichia coli [16] was 0 mL⁻¹; in the experiment with Escherichia coli [17], 0 mL⁻¹; in the experiment on Escherichia coli [18], 0 mL⁻¹; in the experiment with Escherichia coli [19] it was 3 10^5/ml; in the experiment with Escherichia coli [20], 5 10^9/ml; with Escherichia coli [21] it was 2 10^8/ml. For the same compound, the CFU is 0 mL⁻¹ in the experiment with Escherichia coli [24]; 0 mL⁻¹ in the experiment with Escherichia coli [25]; 0 mL⁻¹ with Escherichia coli [28]; 0 mL⁻¹ with Escherichia coli [29]; 1 10^6/ml with Escherichia coli [30]; 6 10^8/ml in the experiment with Escherichia coli [31]. In addition, the inhibition zone (IZ) is 37 mm in the experiment on Escherichia coli [22], 31 mm with Escherichia coli [23], 40 mm with Escherichia coli [26] and 44 mm in the experiment on Escherichia coli [27].

The record behind these values is ChEMBL document CHEMBL1145465, “PhoU is a persistence switch involved in persister formation and tolerance to multiple antibiotics and stresses in Escherichia coli” (2007).
